The text below walks through data of ChEMBL document CHEMBL1140145, “Identification of non-nucleoside DNA synthesis inhibitors of vaccinia virus by high-throughput screening” (J Med Chem, 2008).

Structures are written as SMILES. Active and inactive are the calls of the source. The calls are words filed in the database; no cut-off is given here.

Series [1] deals with Vaccinia virus. In words: Inhibition of Vaccinia virus DNA synthesis in by rapid plate assay. The class given is functional, organism-based. Particulars: Orthopoxvirus vaccinia.
The test system of series [2] is Vaccinia virus. Kind of series: Antiviral activity against Vaccinia virus WR in BSC1 cells assessed as reduction in plaque formation after 20 hrs. Particulars: Orthopoxvirus vaccinia, BSC-1, 20 h. The class given is functional, organism-based.
Series [3] has as its system Vaccinia virus. Kind of series: Antiviral activity against Vaccinia virus WR in BSC1 cells assessed as protection from virus-induced lysis of cell monolayer after 20 hrs. The class given is functional, organism-based. The conditions noted are these: Orthopoxvirus vaccinia, BSC-1, 20 h.
Series [4] in a line: Cytotoxicity against african green monkey BSC1 cells after 20 hrs WST-1 based assay. The class given is cell-based, BSC-1. The conditions noted are these: chlorocebus aethiops, read-out: TC50. The essentials:
(§1)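 Uninfected BS-C-1 cells in phenol red-free medium, seeded 5000 (20 h), 1000 (3-day) or 200 (5-day) cells/well, exposed next day to compound in two-fold serial dilutions (top 200 µM; 1% DMSO final) at 37°C. WST-1 added 30 min, A450 read. Triplicates; percent cytotoxicity vs DMSO fitted four-parameter sigmoidal for TC50.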
(In general: Tetrazolium assays rely on reduction of a dye to a coloured formazan, in cell work by metabolically active cells.)

Series [5] can be described thus: Cytotoxicity against african green monkey BSC1 cells after 72 hrs WST-1 based assay. The class given is cell-based, BSC-1. The conditions noted are these: chlorocebus aethiops, read-out: TC50. The essentials: as §1
Series [6] is described as follows: Cytotoxicity against african green monkey BSC1 cells after 120 hrs WST-1 based assay. The class given is cell-based, BSC-1. Particulars: chlorocebus aethiops, read-out: TC50. The essentials:
as §1

A short description of series [7]: Selectivity index, TC50 for african green monkey BSC1 cells after 20 hrs to EC50 for Vaccinia virus WR in BSC1 cells after 20 hrs by cell protection assay. The class given is toxicity, cell-based, BSC-1. The conditions noted are these: read-out: Selectivity Index.
In series [8] the test system is Vaccinia virus. In words: Antiviral activity against Vaccinia virus WR in BSC1 cells assessed as retention of antiviral potency by measuring exogenous double stranded DNA trapping. The class given is functional, organism-based. The conditions noted are these: Orthopoxvirus vaccinia, BSC-1.
The nature of series [9]: Selectivity index, TC50 for african green monkey BSC1 cells after 72 hrs to EC50 for Vaccinia virus WR in BSC1 cells after 72 hrs by cell protection assay. The class given is toxicity, cell-based, BSC-1. The conditions noted are these: read-out: Selectivity Index.

`N=C1S/C(=C/c2ccco2)C(=O)N1c1nccs1`: the IC50 (in general, the concentration at which inhibition is half-maximal) in the series on Vaccinia virus [1] is 32 µM. Further, the EC50 (as a rule, the concentration at which the effect is half-maximal) worked out at 75 µM in the series with Vaccinia virus [2] and 80 µM in the series on Vaccinia virus [3]. In addition, the CC50 at 20 h in series [4] is more than 100 µM. Further, the CC50 at 72 h in [5] was more than 100 µM. In addition, the CC50 at 120 h in series [6] was 50 µM. In addition, the selectivity ratio at 20 h in series [7] was more than 1.2. Besides, the result in the series on Vaccinia virus [8] was Active.
In the series on Vaccinia virus [1], `COc1ccc(-c2cc3ccccn3c2C(=O)c2cccnc2)c(OC)c1` registered a 50% inhibitory concentration (IC50) of 25 µM. The values for the concentration giving a half-maximal response (EC50) in the series with Vaccinia virus [2] and in the series with Vaccinia virus [3] were 100 µM and 87 µM, respectively. In addition, the CC50 at 20 h in [4] is more than 200 µM. The CC50 at 72 h in series [5] was determined as 152 µM. Besides, in series [6], the CC50 at 120 h turned out to be 60 µM. Besides, the selectivity ratio at 20 h in series [7] is more than 2.3. In addition, in the series on Vaccinia virus [8], the outcome was inactive.
`Cc1cc(OC(=O)c2ccco2)nc(SCc2c(Cl)cccc2Cl)n1` had an IC50 with Vaccinia virus [1] of 52 µM. Besides, the results for the EC50 in the series with Vaccinia virus [2] and in the series on Vaccinia virus [3] were 75 µM and 100 µM, respectively. For the same compound, in series [4], the CC50 at 20 h was more than 100 µM. Further, the CC50 at 72 h in [5] was more than 100 µM. For the same compound, the CC50 at 120 h in series [6] is more than 100 µM. Besides, the selectivity ratio at 20 h in series [7] is more than 2. In addition, the outcome with Vaccinia virus [8] was Active.
Compound `O=C1/C(=C/C2CCCO2)CC/C1=C\C1CCCO1` (stereo not given) gave an IC50 in the series with Vaccinia virus [1] of 239 µM. Further, the values for the EC50 with Vaccinia virus [2] and with Vaccinia virus [3] were 50 µM and 100 µM, respectively. Moreover, the CC50 at 20 h in [4] is more than 100 µM. In series [5], the CC50 at 72 h is more than 100 µM. In addition, the CC50 at 120 h in [6] was determined as 50 µM. In addition, in series [7], the selectivity ratio at 20 h was more than 1. Further, in the series on Vaccinia virus [8], the result was Active.
As to `Cc1ccc2c(Sc3ccc(Cl)cc3)c(C(=O)O)[nH]c2c1`, the IC50 in the series on Vaccinia virus [1] stood at 43 µM. Besides, the EC50 in the series with Vaccinia virus [2] worked out at 75 µM. Also, the CC50 at 20 h in series [4] is more than 200 µM. Moreover, the CC50 at 72 h in series [5] was 174 µM. Moreover, the CC50 at 120 h in series [6] came out at 120 µM. In addition, the selectivity ratio at 20 h in series [7] was more than 1.5. For the same compound, the outcome with Vaccinia virus [8] was Active.
Take `COC(=O)c1cccc2c1-c1ccccc1/C2=N\O`: the concentration for half-maximal inhibition (IC50) in the series with Vaccinia virus [1] turned out to be 108 µM. For the same compound, the EC50 with Vaccinia virus [2] stood at 10 µM; in the series with Vaccinia virus [3], 9.6 µM. Also, the CC50 at 20 h in [4] was 127 µM. In addition, the CC50 at 120 h in series [6] turned out to be 20 µM. In addition, the selectivity ratio at 20 h in [7] was 13.2. Besides, the outcome in the series on Vaccinia virus [8] was Active. For the same compound, in series [9], the selectivity ratio at 72 h amounted to 3.2.
Turning to `Cc1c(/N=C/c2cc(Br)cc(Br)c2O)cccc1C(=O)O`, inhibition in the series with Vaccinia virus [1] was half-maximal at 26 µM (IC50). Further, the EC50 is 75 µM in the series with Vaccinia virus [2] and 100 µM with Vaccinia virus [3]. Further, the CC50 at 20 h in series [4] is more than 200 µM. In addition, the CC50 at 72 h in [5] was 38 µM. In [6], the CC50 at 120 h turned out to be 20 µM. In series [7], the selectivity ratio at 20 h is more than 2. Besides, the outcome in the series on Vaccinia virus [8] was Active.
In the series on Vaccinia virus [1], `O=C(Nc1ccccc1C(=O)O)OCC1c2ccccc2-c2ccccc21` yielded an IC50 of 26 µM. Further, in the series on Vaccinia virus [2], the EC50 stood at 75 µM. Besides, in [4], the CC50 at 20 h is more than 200 µM. In series [5], the CC50 at 72 h was 40 µM. Also, in series [6], the CC50 at 120 h is 20 µM. Besides, the selectivity ratio at 20 h in series [7] is more than 1.9. Also, in the series on Vaccinia virus [8], the result was Active.
The compound `CCn1c2ccccc2c2ccc(/C=N/n3cnnc3)cc21` had an IC50 in the series on Vaccinia virus [1] of 131 µM. Moreover, the EC50 in the series on Vaccinia virus [2] and with Vaccinia virus [3] was 50 µM each time. The CC50 at 20 h in series [4] was more than 200 µM. Besides, in [5], the CC50 at 72 h worked out at 36 µM. Besides, the CC50 at 120 h in series [6] is 3 µM. The selectivity ratio at 20 h in series [7] is more than 4. Moreover, the result with Vaccinia virus [8] was Active.
The compound `Cc1cc(/N=C/c2cc(Cl)cc(Cl)c2O)no1` registered an IC50 with Vaccinia virus [1] of 30 µM. The EC50 with Vaccinia virus [2] turned out to be 75 µM; in the series with Vaccinia virus [3], 95 µM. Further, the CC50 at 20 h in series [4] was more than 200 µM. The CC50 at 72 h in [5] stood at 50 µM. Further, the CC50 at 120 h in series [6] amounted to 20 µM. Besides, in series [7], the selectivity ratio at 20 h is more than 2.1. In addition, the result in the series on Vaccinia virus [8] was Active.
In the series with Vaccinia virus [1], `CC(=O)n1c2ccccc2c2nc(C)sc21` yielded a concentration for half-maximal inhibition (IC50) of 111 µM. In the series with Vaccinia virus [2], the EC50 worked out at 100 µM. In addition, in series [4], the CC50 at 20 h is more than 200 µM. Also, the CC50 at 72 h in series [5] was more than 200 µM. Further, the CC50 at 120 h in [6] is 75 µM. Further, the selectivity ratio at 20 h in [7] is more than 1. In addition, the result in the series on Vaccinia virus [8] was Active.
